Source: ChEMBL document CHEMBL4406845, “Synthesis of benzotriazoles derivatives and their dual potential as α-amylase and α-glucosidase inhibitors in vitro: Structure-activity relationship, molecular docking, and kinetic studies” (Eur J Med Chem, 2019)

Columns and labels:
[1] = biological target: Alpha glucosidase (Homo sapiens, UniProt O43451+P10253+P14410+Q2M2H8); assay: Inhibition of alpha-glucosidase (unknown origin); type: protein assay
[2] = biological target: T1, Alpha amylase (Homo sapiens, UniProt P0DUB6); assay: Inhibition of alpha-amylase (unknown origin) using starch as substrate preincubated for 10 mins followed by substrate addition and measured after 10 mins by dinitrosalicylic acid reagent based assay
T1 sequence (P0DUB6 whole entry): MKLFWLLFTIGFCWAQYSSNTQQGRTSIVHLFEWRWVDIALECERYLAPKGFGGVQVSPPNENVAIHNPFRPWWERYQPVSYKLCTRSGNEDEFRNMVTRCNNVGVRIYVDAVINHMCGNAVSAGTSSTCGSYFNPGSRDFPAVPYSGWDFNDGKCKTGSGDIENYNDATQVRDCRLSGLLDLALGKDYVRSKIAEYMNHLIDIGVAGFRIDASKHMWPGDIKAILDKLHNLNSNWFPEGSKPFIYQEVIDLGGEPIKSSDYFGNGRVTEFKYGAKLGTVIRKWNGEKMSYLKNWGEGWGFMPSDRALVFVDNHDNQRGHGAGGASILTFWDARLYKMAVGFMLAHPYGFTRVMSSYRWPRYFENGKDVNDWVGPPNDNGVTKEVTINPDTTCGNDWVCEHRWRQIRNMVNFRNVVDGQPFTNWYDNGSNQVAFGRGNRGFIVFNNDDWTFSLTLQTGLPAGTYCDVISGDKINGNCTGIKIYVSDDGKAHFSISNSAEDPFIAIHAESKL

[3] = tested on: O=C(c1ccc(Br)cc1)n1nnc2ccccc21; assay: (§1) Non-competitive inhibition of alpha-glucosidase (unknown origin) assessed as substrate Vmax using p-nitrophenyl-R-D-maltoside as substrate incubated for 30 mins at 1 min interval by ELISA-based Lineweaver-burk plot analysis; type: protein assay; settings: Homo sapiens
[4] = tested on: Cc1ccc(C(=O)n2nnc3cc(Cl)c(Cl)cc32)cc1C; assay: as §1; type: protein assay; settings: Homo sapiens
[5] = tested on: O=C(c1cccc(Cl)c1)n1nnc2cc(Cl)c(Cl)cc21; assay: as §1; type: protein assay; settings: Homo sapiens
[6] = tested on: O=C(Cn1nnc2ccccc21)c1ccccc1O; assay: as §1; type: protein assay; settings: Homo sapiens
[7] = tested on: COc1ccc(C(=O)Cn2nnc3cc(C)c(C)cc32)cc1; assay: as §1; type: protein assay; settings: Homo sapiens
[8] = tested on: Cc1cc2nnn(C(=O)c3ccccc3)c2cc1C; assay: as §1; type: protein assay; settings: Homo sapiens
[9] = tested on: Cc1cc(C(=O)n2nnc3ccccc32)cc(C)c1C; assay: as §1; type: protein assay; settings: Homo sapiens
[10] = tested on: O=C(Cn1nnc2ccccc21)c1cccc([N+](=O)[O-])c1; assay: as §1; type: protein assay; settings: Homo sapiens
[11] = tested on: CCCCOc1ccc(C(=O)n2nnc3ccccc32)cc1; assay: as §1; type: protein assay; settings: Homo sapiens
[12] = tested on: O=C(c1ccc(Br)cc1)n1nnc2ccccc21; assay: (§2) Non-competitive inhibition of alpha-glucosidase (unknown origin) assessed as substrate Km using p-nitrophenyl-R-D-maltoside as substrate incubated for 30 mins at 1 min interval by ELISA-based Lineweaver-burk plot analysis; type: protein assay; settings: Homo sapiens
[13] = tested on: Cc1ccc(C(=O)n2nnc3cc(Cl)c(Cl)cc32)cc1C; assay: as §2; type: protein assay; settings: Homo sapiens
[14] = tested on: O=C(c1cccc(Cl)c1)n1nnc2cc(Cl)c(Cl)cc21; assay: as §2; type: protein assay; settings: Homo sapiens
[15] = tested on: O=C(Cn1nnc2ccccc21)c1ccccc1O; assay: as §2; type: protein assay; settings: Homo sapiens
[16] = tested on: COc1ccc(C(=O)Cn2nnc3cc(C)c(C)cc32)cc1; assay: as §2; type: protein assay; settings: Homo sapiens
[17] = tested on: Cc1cc2nnn(C(=O)c3ccccc3)c2cc1C; assay: as §2; type: protein assay; settings: Homo sapiens
[18] = tested on: Cc1cc(C(=O)n2nnc3ccccc32)cc(C)c1C; assay: as §2; type: protein assay; settings: Homo sapiens
[19] = tested on: O=C(Cn1nnc2ccccc21)c1cccc([N+](=O)[O-])c1; assay: as §2; type: protein assay; settings: Homo sapiens
[20] = tested on: CCCCOc1ccc(C(=O)n2nnc3ccccc32)cc1; assay: as §2; type: protein assay; settings: Homo sapiens
[21] = tested on: Cc1cc2nnn(CC(=O)c3ccc(Cl)c(Cl)c3)c2cc1C; assay: (§3) Competitive inhibition of alpha-amylase (unknown origin) assessed as substrate Vmax using p-nitrophenyl-R-D-maltoside as substrate incubated for 30 mins by ELISA-based Lineweaver-burk plot analysis; settings: Homo sapiens
Procedure, shortened: (§4)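 Kinetics: inhibitor at 0.0625, 0.125, 0.3 and 0.4 mM crossed with p-nitrophenyl-R-D-maltoside at 0.1, 0.2, 0.4, 0.8 and 1.0 mM. Enzyme dissolved in deionized water, 0.2 mg/mL per well. PIPES buffer, pH 7.0, 30 min at 25 °C. Absorbance read on a plate reader. Vmax, Km, AICc and R² obtained by enzyme-kinetic graph fitting.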

[22] = tested on: Cc1cc2nnn(CC(=O)c3ccc(Cl)cc3)c2cc1C; assay: as §3; settings: Homo sapiens; procedure, shortened: as §4
[23] = tested on: O=C(c1cccc(Cl)c1)n1nnc2cc(Cl)c(Cl)cc21; assay: as §3; settings: Homo sapiens; procedure, shortened: as §4
[24] = tested on: COc1ccc(C(=O)n2nnc3ccccc32)cc1; assay: as §3; settings: Homo sapiens; procedure, shortened: as §4
[25] = tested on: COc1ccc(C(=O)Cn2nnc3cc(C)c(C)cc32)cc1; assay: as §3; settings: Homo sapiens; procedure, shortened: as §4
[26] = tested on: O=C(c1ccc(F)cc1)n1nnc2ccccc21; assay: as §3; settings: Homo sapiens; procedure, shortened: as §4
[27] = tested on: O=C(Cn1nnc2ccccc21)c1ccc(Cl)cc1; assay: as §3; settings: Homo sapiens; procedure, shortened: as §4
[28] = tested on: O=C(c1ccc([N+](=O)[O-])cc1)n1nnc2ccccc21; assay: as §3; settings: Homo sapiens; procedure, shortened: as §4
[29] = tested on: O=C(Cn1nnc2ccccc21)c1cccc(Br)c1; assay: as §3; settings: Homo sapiens; procedure, shortened: as §4
[30] = tested on: Cc1cc2nnn(CC(=O)c3ccc(Cl)c(Cl)c3)c2cc1C; assay: (§5) Competitive inhibition of alpha-amylase (unknown origin) assessed as substrate Km using p-nitrophenyl-R-D-maltoside as substrate incubated for 30 mins by ELISA-based Lineweaver-burk plot analysis; settings: Homo sapiens; procedure, shortened: as §4
[31] = tested on: Cc1cc2nnn(CC(=O)c3ccc(Cl)cc3)c2cc1C; assay: as §5; settings: Homo sapiens; procedure, shortened: as §4
[32] = tested on: O=C(c1cccc(Cl)c1)n1nnc2cc(Cl)c(Cl)cc21; assay: as §5; settings: Homo sapiens; procedure, shortened: as §4
[33] = tested on: COc1ccc(C(=O)n2nnc3ccccc32)cc1; assay: as §5; settings: Homo sapiens; procedure, shortened: as §4
[34] = tested on: COc1ccc(C(=O)Cn2nnc3cc(C)c(C)cc32)cc1; assay: as §5; settings: Homo sapiens; procedure, shortened: as §4
[35] = tested on: O=C(c1ccc(F)cc1)n1nnc2ccccc21; assay: as §5; settings: Homo sapiens; procedure, shortened: as §4
[36] = tested on: O=C(Cn1nnc2ccccc21)c1ccc(Cl)cc1; assay: as §5; settings: Homo sapiens; procedure, shortened: as §4
[37] = tested on: O=C(c1ccc([N+](=O)[O-])cc1)n1nnc2ccccc21; assay: as §5; settings: Homo sapiens; procedure, shortened: as §4
[38] = tested on: O=C(Cn1nnc2ccccc21)c1cccc(Br)c1; assay: as §5; settings: Homo sapiens; procedure, shortened: as §4

Cc1cc2nnn(CC(=O)c3ccc(Cl)c(Cl)c3)c2cc1C
IC50 [1]: 2.04 µM | IC50 [2]: 2 µM

O=C(Cn1nnc2ccccc21)c1ccccc1
IC50 [1]: 4.91 µM | IC50 [2]: 4.89 µM

O=C(Cn1nnc2ccccc21)c1ccccc1O
IC50 [1]: 4.87 µM | IC50 [2]: 4.9 µM

Cc1cc2nnn(CC(=O)c3ccccc3)c2cc1C
IC50 [1]: 3.41 µM | IC50 [2]: 3.53 µM

Cc1cc2nnn(C(=O)c3ccccc3)c2cc1C
IC50 [1]: 3.4 µM | IC50 [2]: 3.32 µM

COc1ccc(C(=O)n2nnc3ccccc32)cc1
IC50 [1]: 2.99 µM | IC50 [2]: 2.98 µM

O=C(c1ccc(F)c(F)c1Cl)n1nnc2ccccc21
IC50 [1]: 5.63 µM | IC50 [2]: 5.72 µM

Cc1ccc(C(=O)n2nnc3ccccc32)cc1C
IC50 [1]: 4.8 µM | IC50 [2]: 4.73 µM

O=C(c1ccccc1)n1nnc2ccccc21
IC50 [1]: 5.29 µM | IC50 [2]: 5.38 µM

Alpha glucosidase (Homo sapiens) (from UniProt O43451+P10253+P14410+Q2M2H8)
Vmax [3]: 612 µM/min | Vmax [4]: 620 µM/min | Vmax [5]: 620 µM/min | Vmax [6]: 601 µM/min | Vmax [7]: 620 µM/min | Vmax [8]: 602 µM/min | Vmax [9]: 612 µM/min | Vmax [10]: 618 µM/min | Vmax [11]: 621 µM/min | Km [12]: 200 µM | Km [13]: 240 µM | Km [14]: 250 µM | Km [15]: 250 µM | Km [16]: 210 µM | Km [17]: 200 µM | Km [18]: 200 µM | Km [19]: 260 µM | Km [20]: 240 µM

Alpha amylase (Homo sapiens) (from UniProt P0DUB6)
Vmax [21]: 593 µM/min | Vmax [22]: 514 µM/min | Vmax [23]: 514 µM/min | Vmax [24]: 554 µM/min | Vmax [25]: 505 µM/min | Vmax [26]: 522 µM/min | Vmax [27]: 527 µM/min | Vmax [28]: 512 µM/min | Vmax [29]: 512 µM/min | Km [30]: 240 µM | Km [31]: 180 µM | Km [32]: 200 µM | Km [33]: 210 µM | Km [34]: 200 µM | Km [35]: 190 µM | Km [36]: 200 µM | Km [37]: 200 µM | Km [38]: 210 µM

Cc1cc2nnn(CC(=O)c3ccc(Cl)cc3)c2cc1C
IC50 [1]: 2.21 µM | IC50 [2]: 2.12 µM

Nc1cc(C(=O)n2nnc3ccccc32)ccc1Cl
IC50 [1]: 4.32 µM | IC50 [2]: 4.28 µM

Cc1cc(C(=O)n2nnc3ccccc32)ccc1[N+](=O)[O-]
IC50 [1]: 4.1 µM | IC50 [2]: 4.08 µM

O=C(c1ccc(Br)cc1)n1nnc2ccccc21
IC50 [1]: 3.2 µM | IC50 [2]: 3.13 µM

O=C(Cn1nnc2ccccc21)c1ccc(Cl)c(Cl)c1
IC50 [1]: 3.9 µM | IC50 [2]: 3.89 µM

Cc1ccc(C(=O)n2nnc3cc(Cl)c(Cl)cc32)cc1C
IC50 [1]: 3.82 µM | IC50 [2]: 3.66 µM

O=C(Cn1nnc2ccccc21)c1cccc(Cl)c1Cl
IC50 [1]: 3.47 µM | IC50 [2]: 3.51 µM

O=C(Cn1nnc2ccccc21)c1ccc(Cl)cc1
IC50 [1]: 2.5 µM | IC50 [2]: 2.41 µM

COc1ccc(C(=O)Cn2nnc3ccccc32)cc1
IC50 [1]: 4.5 µM | IC50 [2]: 4.42 µM

O=C(c1ccc([N+](=O)[O-])cc1)n1nnc2ccccc21
IC50 [1]: 2.97 µM | IC50 [2]: 2.92 µM

Cc1cc2nnn(CC(=O)c3ccccc3O)c2cc1C
IC50 [1]: 3.3 µM | IC50 [2]: 3.21 µM

O=C(Cn1nnc2ccccc21)c1cccc(Br)c1
IC50 [1]: 4.41 µM | IC50 [2]: 4.35 µM

CCCCOc1ccc(C(=O)n2nnc3ccccc32)cc1
IC50 [1]: 5.6 µM | IC50 [2]: 5.4 µM

Cc1cccc(C(=O)n2nnc3ccccc32)c1
IC50 [1]: 4.42 µM | IC50 [2]: 4.3 µM

O=C(Cn1nnc2ccccc21)c1ccc(Br)cc1
IC50 [1]: 2.79 to 4.41 µM | IC50 [2]: 2.76 to 4.35 µM

Cc1ccc(C(=O)Cn2nnc3ccccc32)cc1
IC50 [1]: 4.78 µM | IC50 [2]: 4.56 µM

O=C(Cn1nnc2ccccc21)c1cccc([N+](=O)[O-])c1
IC50 [1]: 4 µM | IC50 [2]: 4.02 µM

Cc1cc(C(=O)n2nnc3ccccc32)cc(C)c1C
IC50 [1]: 4.23 µM | IC50 [2]: 4.12 µM

O=C(c1ccccc1)n1nnc2cc(Cl)c(Cl)cc21
IC50 [1]: 3.7 µM | IC50 [2]: 3.66 µM

O=C(c1c(F)cccc1F)n1nnc2ccccc21
IC50 [1]: 5.23 µM | IC50 [2]: 5 µM

COc1ccccc1C(=O)n1nnc2ccccc21
IC50 [1]: 4.79 µM | IC50 [2]: 4.77 µM

COc1ccc(C(=O)Cn2nnc3cc(C)c(C)cc32)cc1
IC50 [1]: 2.6 µM | IC50 [2]: 2.51 µM

O=C(c1cccc(Cl)c1)n1nnc2cc(Cl)c(Cl)cc21
IC50 [1]: 3 µM | IC50 [2]: 2.99 µM

O=C(c1ccc(F)cc1)n1nnc2ccccc21
IC50 [1]: 2.82 µM | IC50 [2]: 2.8 µM

O=C(Cn1nnc2ccccc21)c1ccc(-c2ccccc2)cc1
IC50 [1]: 4.98 µM | IC50 [2]: 4.92 µM
